Measured values as given in ChEMBL document CHEMBL1132197, “Stereospecific synthesis, structure-activity relationship, and oral bioavailability of tetrahydropyrimidin-2-one HIV protease inhibitors” (J Med Chem, 1999).
Values belong to the molecule of their own block, whether it stands above or below them.

What was measured:
[1] = target: Human immunodeficiency virus type 1 protease (Human immunodeficiency virus 1, UniProt Q72874); assay: Inhibition constant of HIV protease inhibitors
Method in brief: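 HIV protease (HIVPR) inhibition constant was determined by monitoring cleavage of a fluorescent peptide substrate, with products separated and quantified by HPLC.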

MT2 = assay: Antiviral activity by measuring its effect on the accumulation of viral RNA transcripts on infection of MT-2 cells with HIV-1 RF.; format: functional; conditions: Homo sapiens
Method in brief: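 Viral RNA transcript accumulation read 3 days after HIV-1 RF infection of MT-2 cells. IC90 is the concentration cutting viral RNA by 90% versus an untreated infected culture. TC50 came from MTT dye reduction in uninfected MT-2 cultures grown 3 days with compound.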

[2] = The maximum plasma concentration (Cmax) is the observed peak plasma concentration after an oral dose on rat.; format: ADME, organism-based; parameters: route oral
Method in brief: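 Rats dosed orally in groups at 10 mg/kg, in a formulation of propylene glycol, poly(ethylene glycol) 400 and water. Cmax is the observed peak plasma concentration after the oral dose.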

SMILES: N=C(NO)c1cccc(CN2C(=O)N(Cc3cccc(C(=N)NO)c3)[C@H](Cc3ccc(F)cc3)[C@H](O)[C@H]2CCc2ccc(F)cc2)c1
- Ki [1]: 0.02 nM
- IC90 (MT2): 49 nM

- Cmax [2]: 810 nM
- IC90 (MT2): 54 nM
SMILES: O=C1N(Cc2cccc(O)c2)[C@H](Cc2ccccc2)[C@H](O)[C@@H](O)[C@@H](Cc2ccccc2)N1Cc1cccc(O)c1

SMILES: NC(=O)c1cccc(CN2C(=O)N(Cc3cccc(C(N)=O)c3)[C@H](Cc3ccccc3)[C@H](O)[C@H]2CCc2ccccc2)c1
- Ki [1]: 0.09 nM

SMILES: NC(=O)c1cccc(CN2C(=O)N(Cc3cccc(C(N)=O)c3)[C@H](Cc3ccc(F)cc3)[C@H](O)[C@H]2CCc2ccc(F)cc2)c1
- Ki [1]: 0.31 nM
- IC90 (MT2): 35 nM

- IC90 (MT2): 328 nM
SMILES: CNc1cccc(CN2C(=O)N(Cc3cccc(NC)c3)[C@H](Cc3ccccc3)[C@H](O)[C@H]2CCc2ccccc2)c1

- Cmax [2]: 830 nM
- IC90 (MT2): 38 nM
SMILES: O=C1N(Cc2cccc(CO)c2)[C@H](Cc2ccccc2)[C@H](O)[C@@H](O)[C@@H](Cc2ccccc2)N1Cc1cccc(CO)c1

SMILES: N#Cc1cc(CN2C(=O)N(Cc3ccc(F)c(C#N)c3)[C@H](Cc3ccccc3)[C@H](O)[C@H]2CCc2ccccc2)ccc1F
- Ki [1]: 230 nM

- IC90 (MT2): 36 nM
SMILES: Nc1cc(CN2C(=O)N(Cc3ccc(F)c(N)c3)[C@H](Cc3ccccc3)[C@H](O)[C@H]2CCc2ccccc2)ccc1F

SMILES: O=C(Nc1nccs1)c1cccc(CN2C(=O)N(Cc3cccc(C(=O)Nc4nccs4)c3)[C@H](Cc3ccccc3)[C@H](O)[C@H]2CCc2ccccc2)c1
- Ki [1]: 0.03 nM
- IC90 (MT2): 31 nM

SMILES: Cc1ccc(NC(=O)c2cccc(CN3C(=O)N(Cc4cccc(C(=O)Nc5ccc(C)cn5)c4)[C@H](Cc4ccccc4)[C@H](O)[C@H]3CCc3ccccc3)c2)nc1
- Ki [1]: 0.08 nM
- IC90 (MT2): 26 nM

SMILES: Nc1cccc(CN2C(=O)N[C@H](CCc3ccccc3)[C@@H](O)[C@H]2Cc2ccccc2)c1
- Ki [1]: 6.2 nM
- IC90 (MT2): 4330 nM

SMILES: N#Cc1cc(CN2C(=O)N(Cc3ccccc3)[C@H](CCc3ccccc3)[C@@H](O)[C@H]2Cc2ccccc2)ccc1F
- Ki [1]: 40 nM

SMILES: O=C(O)c1cccc(CN2C(=O)N(Cc3cccc(C(=O)O)c3)[C@H](Cc3ccccc3)[C@H](O)[C@H]2CCc2ccccc2)c1
- Ki [1]: 0.87 nM

SMILES: N#Cc1cc(CN2C(=O)N[C@H](CCc3ccccc3)[C@@H](O)[C@H]2Cc2ccccc2)ccc1F
- Ki [1]: 110 nM

SMILES: N/C(=N\O)c1cccc(CN2C(=O)N(CC3CC3)[C@H](CCc3ccccc3)[C@@H](O)[C@H]2Cc2ccccc2)c1
- Ki [1]: 0.48 nM
- IC90 (MT2): 36 nM

SMILES: [N-]=[N+]=N[C@@H](Cc1ccccc1)[C@@H]1[C@@H](O)[C@@H](Cc2ccccc2)N(Cc2ccc3ccccc3c2)C(=O)N1Cc1ccc2ccccc2c1
- Ki [1]: 330 nM

SMILES: NC(=O)c1cccc(CN2C(=O)N(Cc3cccc(C(N)=O)c3)[C@H](Cc3ccc(F)c(F)c3)[C@H](O)[C@H]2CCc2ccc(F)c(F)c2)c1
- Ki [1]: 0.15 nM
- IC90 (MT2): 90 nM

SMILES: Nc1cccc(CN2C(=O)N[C@H](Cc3ccccc3)[C@H](O)[C@H]2CCc2ccccc2)c1
- Ki [1]: 157 nM

SMILES: O=C1[C@@H](CCc2ccccc2)N(Cc2ccccc2)C(=O)N(Cc2ccccc2)[C@@H]1Cc1ccccc1
- Ki [1]: 1500 nM

SMILES: N#Cc1cccc(CN2C(=O)N3C(Cc4ccccc4)[C@@H]3[C@@H](O)[C@H]2Cc2ccccc2)c1 (some centres undefined)
- Ki [1]: 2400 nM

SMILES: N#Cc1cccc(CN2C(=O)N(Cc3cccc(N)c3)[C@H](Cc3ccccc3)[C@H](O)[C@H]2CCc2ccccc2)c1
- Ki [1]: 1.6 nM
- IC90 (MT2): 565 nM

- Cmax [2]: 500 nM
SMILES: CC(=O)c1cccc(CN2C(=O)N(Cc3cccc(C(C)=O)c3)[C@H](Cc3ccccc3)[C@H](O)[C@@H](O)[C@H]2Cc2ccccc2)c1

- Cmax [2]: 120 nM
- IC90 (MT2): 115 nM
SMILES: O=C1N(Cc2cccc(O)c2)[C@H](CCc2ccccc2)[C@@H](O)[C@@H](Cc2ccccc2)N1Cc1cccc(O)c1

- IC90 (MT2): 490 nM
SMILES: NC(=O)c1cc(CN2C(=O)N(Cc3ccc(F)c(C(N)=O)c3)[C@H](Cc3ccccc3)[C@H](O)[C@H]2CCc2ccccc2)ccc1F

SMILES: N#Cc1cc(CN2C(=O)N(Cc3ccccc3)[C@H](Cc3ccccc3)[C@H](O)[C@H]2CCc2ccccc2)ccc1F
- Ki [1]: 33 nM

SMILES: Cc1n[nH]c2ccc(CN3C(=O)N(Cc4cccc(N)c4)[C@H](Cc4ccccc4)[C@H](O)[C@H]3CCc3ccccc3)cc12
- Ki [1]: 0.13 nM
- IC90 (MT2): 32 nM

SMILES: Cc1n[nH]c2ccc(CN3C(=O)N(Cc4ccc5[nH]nc(C)c5c4)[C@H](Cc4ccccc4)[C@H](O)[C@H]3CCc3ccccc3)cc12
- Ki [1]: 0.1 nM
- IC90 (MT2): 18 nM

SMILES: NC(=O)c1cccc(CN2C(=O)N(Cc3cccc(N)c3)[C@H](Cc3ccccc3)[C@H](O)[C@H]2CCc2ccccc2)c1
- Ki [1]: 0.06 nM
- IC90 (MT2): 24 nM

SMILES: Nc1cccc(CN2C(=O)N(Cc3ccc4[nH]ncc4c3)[C@H](Cc3ccccc3)[C@H](O)[C@H]2CCc2ccccc2)c1
- Ki [1]: 0.08 nM
- IC90 (MT2): 13 nM

SMILES: O=C1N(CC2CC2)[C@H]([C@@H](O)Cc2ccccc2)[C@@H](O)[C@@H](Cc2ccccc2)N1CC1CC1
- Ki [1]: 410 nM

SMILES: O=C1N[C@H](Cc2ccccc2)[C@H](O)[C@H]2C(Cc3ccccc3)N12 (some centres undefined)
- Ki [1]: 3000 nM

SMILES: Nc1[nH]nc2ccc(CN3C(=O)N(Cc4ccc5n[nH]c(N)c5c4)[C@H](Cc4ccccc4)[C@H](O)[C@H]3CCc3ccccc3)cc12
- Ki [1]: 0.03 nM
- IC90 (MT2): 383 nM

SMILES: O=C1N(Cc2ccccc2)C[C@@H](O)[C@@H](Cc2ccccc2)N1Cc1ccccc1
- Ki [1]: 2400 nM

SMILES: Nc1[nH]nc2ccc(CN3C(=O)N[C@H](CCc4ccccc4)[C@@H](O)[C@H]3Cc3ccccc3)cc12
- Ki [1]: 0.38 nM
- IC90 (MT2): 549 nM

SMILES: Nc1[nH]nc2ccc(CN3C(=O)N(Cc4ccccc4)[C@H](CCc4ccccc4)[C@@H](O)[C@H]3Cc3ccccc3)cc12
- Ki [1]: 0.28 nM
- IC90 (MT2): 126 nM

SMILES: N=C(NO)c1cc(CN2C(=O)N(Cc3ccc(F)c(C(=N)NO)c3)[C@H](Cc3ccccc3)[C@H](O)[C@H]2CCc2ccccc2)ccc1F
- Ki [1]: 0.06 nM
- IC90 (MT2): 51 nM

SMILES: O=C1N(CC2CC2)[C@H](CCc2ccccc2)[C@@H](O)[C@@H](Cc2ccccc2)N1CC1CC1
- Ki [1]: 9.8 nM

SMILES: N=C(NO)c1cccc(CN2C(=O)N(Cc3cccc(C(=N)NO)c3)[C@H](Cc3ccc(F)c(F)c3)[C@H](O)[C@H]2CCc2ccc(F)c(F)c2)c1
- Ki [1]: 0.01 nM
- IC90 (MT2): 117 nM

SMILES: O=C1N[C@H](CCc2ccccc2)[C@@H](O)[C@@H](Cc2ccccc2)N1Cc1cccc(O)c1
- Ki [1]: 2.6 nM
- IC90 (MT2): 4800 nM

SMILES: O=C1N(Cc2cccc(CO)c2)[C@H]([C@@H](Br)Cc2ccccc2)[C@@H](O)[C@@H](Cc2ccccc2)N1Cc1cccc(CO)c1
- Ki [1]: 11 nM
- IC90 (MT2): 2100 nM

SMILES: N#Cc1cccc(CN2C(=O)N(Cc3cccc(C#N)c3)[C@H](Cc3ccc(F)cc3)[C@H](O)[C@H]2CCc2ccc(F)cc2)c1
- Ki [1]: 14 nM
- IC90 (MT2): 1560 nM

SMILES: O=C1N[C@H](CCc2ccccc2)[C@@H](O)[C@@H](Cc2ccccc2)N1Cc1ccc2[nH]ncc2c1
- Ki [1]: 1.2 nM
- IC90 (MT2): 590 nM

SMILES: Nc1cccc(CN2C(=O)N(Cc3ccc4[nH]ncc4c3)[C@H](CCc3ccccc3)[C@@H](O)[C@H]2Cc2ccccc2)c1
- Ki [1]: 0.1 nM
- IC90 (MT2): 16 nM

SMILES: O=C1N[C@H](Cc2ccccc2)[C@H](O)[C@@H](CCc2ccccc2)N1Cc1ccc2[nH]ncc2c1
- Ki [1]: 44 nM

SMILES: N#Cc1cccc(CN2C(=O)N[C@H](CCc3ccccc3)[C@@H](O)[C@H]2Cc2ccccc2)c1
- Ki [1]: 15 nM

SMILES: NC(=O)c1cc(CN2C(=O)N[C@H](CCc3ccccc3)[C@@H](O)[C@H]2Cc2ccccc2)ccc1F
- Ki [1]: 14 nM

SMILES: O=C1N(Cc2ccccc2)[C@H](/C=C/c2ccccc2)[C@@H](O)[C@@H](Cc2ccccc2)N1Cc1ccccc1
- Ki [1]: 460 nM

SMILES: NC(=O)c1cccc(CN2C(=O)N3C(Cc4ccccc4)[C@@H]3[C@@H](O)[C@H]2Cc2ccccc2)c1 (some centres undefined)
- Ki [1]: 320 nM

SMILES: NC(=O)c1cccc(CN2C(=O)N[C@H](CCc3ccccc3)[C@@H](O)[C@H]2Cc2ccccc2)c1
- Ki [1]: 5.6 nM

- Cmax [2]: 70 nM
SMILES: O=C1N(Cc2cccc(-c3cc[nH]n3)c2)[C@H](Cc2ccccc2)[C@H](O)[C@@H](O)[C@@H](Cc2ccccc2)N1Cc1cccc(-c2cc[nH]n2)c1

- IC90 (MT2): 1600 nM
SMILES: N#Cc1cccc(CN2C(=O)N(Cc3cccc(C#N)c3)[C@H](Cc3ccccc3)[C@H](O)[C@H]2CCc2ccccc2)c1

SMILES: N/C(=N\O)c1cccc(CN2C(=O)N3C(Cc4ccccc4)[C@@H]3[C@@H](O)[C@H]2Cc2ccccc2)c1 (some centres undefined)
- Ki [1]: 12 nM

- IC90 (MT2): 539 nM
SMILES: Nc1ccc(CN2C(=O)N(Cc3ccc(N)c(F)c3)[C@H](Cc3ccccc3)[C@H](O)[C@H]2CCc2ccccc2)cc1F

SMILES: O=C1N(Cc2ccccc2)[C@H]([C@@H](Br)Cc2ccccc2)[C@@H](O)[C@@H](Cc2ccccc2)N1Cc1ccccc1
- Ki [1]: 185 nM

- IC90 (MT2): 2800 nM
SMILES: O=C1N(Cc2ccccc2)[C@H](CCc2ccccc2)[C@@H](O)[C@@H](Cc2ccccc2)N1Cc1ccccc1

SMILES: O=C1N(Cc2ccc3c[nH]nc3c2)[C@H](CCc2ccccc2)[C@@H](O)[C@@H](Cc2ccccc2)N1Cc1ccc2c[nH]nc2c1
- Ki [1]: 0.06 nM
- IC90 (MT2): 32 nM

SMILES: N/C(=N\O)c1cccc(CN2C(=O)N(Cc3cccc(N)c3)[C@H](Cc3ccccc3)[C@H](O)[C@H]2CCc2ccccc2)c1
- Ki [1]: 0.02 nM
- IC90 (MT2): 17 nM

SMILES: N/C(=N\O)c1cc(CN2C(=O)N[C@H](CCc3ccccc3)[C@@H](O)[C@H]2Cc2ccccc2)ccc1F
- Ki [1]: 1.4 nM
- IC90 (MT2): 3780 nM

SMILES: Nc1[nH]nc2ccc(CN3C(=O)N(Cc4ccccc4)[C@H](Cc4ccccc4)[C@H](O)[C@H]3CCc3ccccc3)cc12
- Ki [1]: 0.65 nM
- IC90 (MT2): 71 nM

SMILES: O=C1N(Cc2ccc3ccccc3c2)[C@H](/C=C/c2ccccc2)[C@@H](O)[C@@H](Cc2ccccc2)N1Cc1ccc2ccccc2c1
- Ki [1]: 280 nM

SMILES: Nc1noc2ccc(CN3C(=O)N(Cc4ccc5onc(N)c5c4)[C@H](Cc4ccccc4)[C@H](O)[C@H]3CCc3ccccc3)cc12
- Ki [1]: 0.41 nM
- IC90 (MT2): 132 nM

SMILES: Nc1cccc(CN2C(=O)N(Cc3ccc4[nH]nc(N)c4c3)[C@H](CCc3ccccc3)[C@@H](O)[C@H]2Cc2ccccc2)c1
- Ki [1]: 0.1 nM
- IC90 (MT2): 53 nM

- Cmax [2]: 2250 nM
SMILES: Nc1cccc(CN2C(=O)N(Cc3cccc(N)c3)[C@H](Cc3ccccc3)[C@H](O)[C@@H](O)[C@H]2Cc2ccccc2)c1 [MOZENAVIR]
